≈ marks a conversion by molar mass, not a printed value.
Columns and labels:
Assay type in all cases: functional
Escherichia coli [1] = experiment: Antibacterial activity against Escherichia coli K12 PhoU wild type W3110 assessed as cell count in stationary phase at 3 ug/ml after 1 day
How it was run: (§1)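 Log-phase or stationary-phase cultures were exposed to ampicillin (100 μg/ml) or norfloxacin (3 μg/ml) in MOPS minimal medium, pH 5.0, at 37°C without shaking, for 5 h to 10 days. Aliquots were saline-washed and plated on LB for CFU/ml.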

Escherichia coli [2] = experiment: Antibacterial activity against Escherichia coli K12 containing deletion deltaphoU mutant assessed as cell count in log phase at 3 ug/ml after 1 day
How it was run: (§2)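 Log-phase or stationary-phase cultures of the ΔphoU deletion mutant (Datsenko–Wanner construction) were exposed to norfloxacin 3 μg/ml in MOPS minimal medium, pH 5.0, at 37°C without shaking, for up to 10 days. Sampled aliquots were washed in saline and plated on LB agar for CFU/ml.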

Escherichia coli [3] = experiment: Antibacterial activity against Escherichia coli K12 PhoU wild type W3110 assessed as cell count in stationary phase at 3 ug/ml after 3 days; how it was run: as §1
Escherichia coli [4] = experiment: Antibacterial activity against Escherichia coli K12 PhoU wild type W3110 at 2 ug/ml after 48 hrs by disc diffusion method
How it was run: (§3)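 Kirby-Bauer disc assay. Log-phase LB culture (10⁸ bacteria) was spread for confluent growth on LB agar. 7 mm nitrocellulose discs soaked in antibiotic at the listed concentrations were laid on the agar. Inhibition zone diameter (mm) was measured after 48 h at 37°C.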

Escherichia coli [5] = experiment: Antibacterial activity against Escherichia coli K12 mutant JHU313 at 2 ug/ml after 48 hrs by disc diffusion method
How it was run: (§4)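 Kirby-Bauer disc assay: log-phase LB culture was spread on LB agar for confluent growth. 7-mm nitrocellulose discs were soaked in antibiotic at the listed concentration and placed on the agar. After 48 h at 37°C, the diameter of the inhibition zone was measured in mm.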

Escherichia coli [6] = experiment: Antibacterial activity against Escherichia coli K12 mutant JHU313 containing plasmid PhoU at 4 ug/ml after 48 hrs by disc diffusion method; how it was run: as §4
Escherichia coli [7] = experiment: Antibacterial activity against Escherichia coli K12 PhoU wild type W3110 assessed as cell count in log phase at 3 ug/ml after 1 week; how it was run: as §1
Escherichia coli [8] = experiment: Antibacterial activity against Escherichia coli K12 PhoU wild type W3110 assessed as cell count in stationary phase at 3 ug/ml after 1 week; how it was run: as §1
Escherichia coli [9] = experiment: Antibacterial activity against Escherichia coli K12 containing PhoU mutant assessed as cell count in log phase at 3 ug/ml after 1 week; how it was run: as §1
Escherichia coli [10] = experiment: Antibacterial activity against Escherichia coli K12 PhoU wild type W3110 after 16 hrs by serial dilution method; conditions: K12, 16 h
How it was run: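 Serial twofold antibiotic dilutions in LB broth; log-phase inoculum 10⁶ to 10⁷ bacteria/ml; 16 h at 37°C. MIC was the lowest concentration with no visible growth. MBC was the concentration giving a 100-fold CFU drop below the seeded inoculum.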

Escherichia coli [11] = experiment: Antibacterial activity against Escherichia coli K12 mutant JHU313 after 16 hrs by serial dilution method; conditions: K12, 16 h
How it was run: (§5)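 Twofold serial antibiotic dilutions in LB broth were seeded with 10⁶–10⁷ bacteria/ml from log-phase culture and incubated 16 h at 37°C. MIC was taken as the lowest concentration with no visible growth. MBC was taken as the concentration giving a 100-fold CFU drop from the inoculum.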

Escherichia coli [12] = experiment: Antibacterial activity against Escherichia coli K12 mutant JHU313 containing plasmid PhoU after 16 hrs by serial dilution method; conditions: K12, 16 h; how it was run: as §5
Escherichia coli [13] = experiment: Antibacterial activity against Escherichia coli K12 mutant JHU313 containing plasmid vector after 16 hrs by serial dilution method; conditions: K12, 16 h; how it was run: as §5
Escherichia coli [14] = experiment: Antibacterial activity against Escherichia coli K12 PhoU wild type W3110 assessed as cell count in log phase at 3 ug/ml after 5 hrs; how it was run: as §1
Escherichia coli [15] = experiment: Antibacterial activity against Escherichia coli K12 containing deletion deltaphoU mutant assessed as cell count in log phase at 3 ug/ml after 5 hrs; how it was run: as §2
Escherichia coli [16] = experiment: Antibacterial activity against Escherichia coli K12 PhoU wild type W3110 assessed as cell count in log phase at 3 ug/ml after 1 day; how it was run: as §1
Escherichia coli [17] = experiment: Antibacterial activity against Escherichia coli K12 containing deletion deltaphoU mutant assessed as cell count in stationary phase at 3 ug/ml after 1 week; how it was run: as §2
Escherichia coli [18] = experiment: Antibacterial activity against Escherichia coli K12 containing deletion deltaphoU mutant assessed as cell count in stationary phase at 3 ug/ml after 10 days; how it was run: as §2
Escherichia coli [19] = experiment: Antibacterial activity against Escherichia coli K12 mutant JHU313 containing plasmid vector at 1.5 ug/ml after 48 hrs by disc diffusion method; how it was run: as §4
Escherichia coli [20] = experiment: Antibacterial activity against Escherichia coli K12 PhoU wild type W3110 assessed as cell count in log phase at 100 ug/ml after 1 day
How it was run: (§6)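 Log-phase or stationary-phase cultures exposed to ampicillin 100 μg/ml in MOPS minimal medium (pH 5.0) at 37°C without shaking, for 5 h up to 10 days. Aliquots were taken at each time point, washed in saline and plated on LB plates for viable CFU/ml.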

Escherichia coli [21] = experiment: Antibacterial activity against Escherichia coli K12 PhoU wild type W3110 assessed as cell count in stationary phase at 100 ug/ml after 1 day; how it was run: as §6
Escherichia coli [22] = experiment: Antibacterial activity against Escherichia coli K12 PhoU wild type W3110 at 100 ug/ml after 48 hrs by disc diffusion method; how it was run: as §3
Escherichia coli [23] = experiment: Antibacterial activity against Escherichia coli K12 PhoU wild type W3110 assessed as cell count in log phase at 100 ug/ml after 5 hrs; how it was run: as §6
Escherichia coli [24] = experiment: Antibacterial activity against Escherichia coli K12 containing PhoU mutant assessed as cell count in log phase at 100 ug/ml after 5 hrs; how it was run: as §1
Escherichia coli [25] = experiment: Antibacterial activity against Escherichia coli K12 containing deletion deltaphoBR mutant assessed as cell count in stationary phase at 100 ug/ml after 72 hrs
How it was run: (§7)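 Deletion mutants were made by the Datsenko–Wanner method. Log-phase or stationary-phase cultures were exposed to ampicillin at 100 μg/ml. CFU/ml was determined at the start and after 5, 24 and 72 h of exposure.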

Escherichia coli [26] = experiment: Antibacterial activity against Escherichia coli K12 PhoU wild type W3110 assessed as cell count at 100 ug/ml
Escherichia coli [27] = experiment: Antibacterial activity against Escherichia coli K12 PhoU wild type W3110 assessed as cell count in log phase at 100 ug/ml after 1 week; how it was run: as §6
Escherichia coli [28] = experiment: Antibacterial activity against Escherichia coli K12 containing deletion deltaphoR mutant assessed as cell count in stationary phase at 100 ug/ml after 5 hrs
How it was run: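 Wild-type W3110-derived deletion mutants were made by the Datsenko–Wanner method. Log-phase or stationary-phase cultures were exposed to ampicillin 100 μg/ml in MOPS minimal medium at pH 5.0, at 37°C without shaking. Aliquots were taken at set times, washed in saline and plated on LB for viable CFU/ml.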

Escherichia coli [29] = experiment: Antibacterial activity against Escherichia coli K12 containing deletion deltaphoBR mutant assessed as cell count in log phase at 100 ug/ml after 5 hrs; how it was run: as §7
Escherichia coli [30] = experiment: Antibacterial activity against Escherichia coli K12 containing deletion deltaphoB mutant assessed as cell count in stationary phase at 100 ug/ml after 24 hrs; how it was run: as §7

## CCn1cc(C(=O)O)c(=O)c2cc(F)c(N3CCNCC3)cc21 [NORFLOXACIN]
Escherichia coli [1]
  CFU: 4 10^9/ml
Escherichia coli [2]
  CFU: 1 10^6/ml
Escherichia coli [3]
  CFU: 1 10^8/ml
Escherichia coli [4]
  inhibition zone (IZ): 30 mm
Escherichia coli [5]
  inhibition zone (IZ): 34 mm
Escherichia coli [6]
  inhibition zone (IZ): 36 mm
Escherichia coli [7]
  CFU: 0 mL⁻¹
Escherichia coli [8]
  CFU: 1.5 10^4/ml
Escherichia coli [9]
  CFU: 0 mL⁻¹
Escherichia coli [10]
  MBC: 1 µg/mL (≈ 3.13 µM)
  MIC: 0.5 µg/mL (≈ 1.57 µM)
Escherichia coli [11]
  MBC: 0.5 µg/mL (≈ 1.57 µM)
  MIC: 0.125 µg/mL (≈ 0.391 µM)
Escherichia coli [12]
  MBC: 1 µg/mL (≈ 3.13 µM)
  MIC: 0.5 µg/mL (≈ 1.57 µM)
Escherichia coli [13]
  MBC: 0.5 µg/mL (≈ 1.57 µM)
  MIC: 0.125 µg/mL (≈ 0.391 µM)
Escherichia coli [14]
  CFU: 1 10^8/ml
Escherichia coli [15]
  CFU: 5 10^7/ml
Escherichia coli [16]
  CFU: 4 10^6/ml
Escherichia coli [17]
  CFU: 0 mL⁻¹
Escherichia coli [18]
  CFU: 0 mL⁻¹

## CC1(C)S[C@@H]2[C@H](NC(=O)[C@H](N)c3ccccc3)C(=O)N2[C@H]1C(=O)O [AMPICILLIN]
Escherichia coli [19]
  inhibition zone (IZ): 27 mm
Escherichia coli [20]
  CFU: 10 mL⁻¹
Escherichia coli [21]
  CFU: 2 10^9/ml
Escherichia coli [10]
  MBC: 12.5 µg/mL (≈ 35.8 µM)
  MIC: 3.1 µg/mL (≈ 8.87 µM)
Escherichia coli [11]
  MBC: 6.25 µg/mL (≈ 17.9 µM)
  MIC: 1.5 µg/mL (≈ 4.29 µM)
Escherichia coli [12]
  MBC: 12.5 µg/mL (≈ 35.8 µM)
  MIC: 3.1 µg/mL (≈ 8.87 µM)
Escherichia coli [13]
  MBC: 6.25 µg/mL (≈ 17.9 µM)
  MIC: 1.5 µg/mL (≈ 4.29 µM)
Escherichia coli [22]
  inhibition zone (IZ): 35 mm
Escherichia coli [23]
  CFU: 3 10^3/ml
Escherichia coli [24]
  CFU: 20 mL⁻¹
Escherichia coli [25]
  CFU: 2 10^8/ml
Escherichia coli [26]
  CFU: 5 10^7/ml
Escherichia coli [27]
  CFU: 0 mL⁻¹
Escherichia coli [28]
  CFU: 4 10^9/ml
Escherichia coli [29]
  CFU: 7 10^3/ml
Escherichia coli [30]
  CFU: 1.8 10^9/ml

— ChEMBL document CHEMBL1145465, “PhoU is a persistence switch involved in persister formation and tolerance to multiple antibiotics and stresses in Escherichia coli” (2007)
